Type in all cases: functional
For assay [1], the system named is Rattus norvegicus. In words: Effect (PLG inhibitor) on apomorphine-Induced rotational behavior in rats at a dose of 0.10 ug/Kg. Put shortly: (§1)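 Rats carrying unilateral 6-hydroxydopamine lesions of the substantia nigra; test compound given ip, then apomorphine 0.25 mg/kg ip. Contralateral rotations counted over 10 min and expressed as percentage change from control rotational response; n = 5 per group; significance versus respective control group (p < 0.05, p < 0.01).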

For assay [2], the system named is Rattus norvegicus. In words: Effect (PLG inhibitor) on apomorphine-Induced rotational behavior in rats at a dose of 1.0 ug/Kg. In outline:
as §1

In assay [3] the test system is Rattus norvegicus. Briefly: Effect (PLG inhibitor) on apomorphine-Induced rotational behavior in rats at a dose of 10.0 ug/Kg. Put shortly: as §1
For assay [4], the system named is Rattus norvegicus. Briefly: Effect (PLG inhibitor) on apomorphine-Induced rotational behavior in rats at a dose of 0.01 ug/Kg. Put shortly: as §1

SMILES strings stand for the structures. Where a SMILES comes first, the peptide text is derived from it. [ ]: non-standard residue; d: D form. Ac6c = NC1(C(=O)O)CCCCC1; Ac5c = NC1(C(=O)O)CCCC1; Deg = CCC(N)(CC)C(=O)O; Ac3c = NC1(C(=O)O)CC1

In the case of `NC(=O)CN1CC[C@@H](NC(=O)[C@@H]2CCCN2)C1=O`, the Change with Rattus norvegicus [1] worked out at 20%; in the assay on Rattus norvegicus [2], 75%; in the assay on Rattus norvegicus [3] it was 191%.
`NC(=O)C1(N2CC[C@@H](NC(=O)[C@@H]3CCCN3)C2=O)CCCCC1`: the Change in the assay with Rattus norvegicus [4] is on record as 7%; in the assay with Rattus norvegicus [1], 1%; in the assay with Rattus norvegicus [2], 19%; in the assay on Rattus norvegicus [3] it was -2%.
The corresponding values for `CCC(CC)(C(N)=O)N1CC[C@@H](NC(=O)[C@@H]2CCCN2)C1=O` are 2%, -3%, 17% and 8%.
In the same order, the values of `NC(=O)C1(N2CC[C@@H](NC(=O)[C@@H]3CCCN3)C2=O)CCCC1` are 4%, -5%, 19% and -4%.
The corresponding values for `NC(=O)C1(N2CC[C@@H](NC(=O)[C@@H]3CCCN3)C2=O)CC1` are -6%, 10%, -8% and 4%.
For the molecule `CC(C)C[C@H](NC(=O)[C@@H]1CCCN1)C(=O)NC1(C(N)=O)CC1` (H-Pro-Leu-[Ac3c]-NH2), the Change with Rattus norvegicus [4] is 15%; in the assay on Rattus norvegicus [1], 18%; in the assay on Rattus norvegicus [2], 8%; with Rattus norvegicus [3] it was -7%.
In the case of `CC(C)C[C@H](NC(=O)[C@@H]1CCCN1)C(=O)NC1(C(N)=O)CCCC1` (H-Pro-Leu-[Ac5c]-NH2), the Change was -15% in the assay on Rattus norvegicus [4], -1% with Rattus norvegicus [1], 5% in the assay on Rattus norvegicus [2] and -26% in the assay on Rattus norvegicus [3].
In the same order, the values of `CC(C)C[C@H](NC(=O)[C@@H]1CCCN1)C(=O)NC1(C(N)=O)CCCCC1` (H-Pro-Leu-[Ac6c]-NH2) are -2%, 14%, -2% and -25%.
The corresponding values for `CCC(CC)(NC(=O)[C@H](CC(C)C)NC(=O)[C@@H]1CCCN1)C(N)=O` (H-Pro-Leu-[Deg]-NH2) are 6%, 31%, 56% and 1%.

These data come from ChEMBL document CHEMBL1132194, “Synthesis and dopamine receptor modulating activity of novel peptidomimetics of L-prolyl-L-leucyl-glycinamide featuring alpha,alpha-disubstituted amino acids” (1999).
